From publication PMC3330681 (Scientific Reports, 2012)

Experiments:
Type in all cases: cell-based
[1] = biological target: T1, GPR35 (Homo sapiens, UniProt Q9HC97); assay: Tango β-arrestin translocation gene reporter assay in U2OS-GPR35-bla cells; conditions: for Efficacy Tango (maximal response): normalized to maximal response of zaprinast within the same plate
[2] = biological target: T1, GPR35; assay: Dynamic mass redistribution; conditions: for DMR signal in DMR agonism profiling (in words): doses up to 1 mM
[3] = biological target: T1, GPR35; assay: DMR antagonist assay: SPB05142 blocking the agonist-induced DMR in HT-29 cells; conditions: for DMR of the agonist in the presence of 64 μM SPB05142: HT-29 cells
How it was run: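 HT-29 cells in McCoy's 5a with 10% FBS were grown overnight to confluence on resonant waveguide biosensor plates, washed into HBSS and equilibrated 1 hr at 26°C. GPR35 antagonist pretreatment lasted 1 hr, then baseline, then agonist at a fixed dose. DMR was recorded for about 1 hr and background-corrected.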

[4] = biological target: T1, GPR35; assay: Receptor internalization assay; conditions: HT-29, 1 hr; 50 μM gentisate, 2 mM L-DOPA, 50 μM DHICA, 500 μM DOPAC, 5 μM reverse T3, 200 μM T4, 50 μM 3-nitrotyrosine
How it was run: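 HT-29 cells (McCoy's 5a, 10% FBS, 37°C/5% CO2) were seeded on chamber slides at 10,000 cells/well for 24 hrs, then given a test compound at a fixed dose or DMSO vehicle for 1 hr at 37°C. Cells were fixed in 4% formaldehyde, permeabilized, and stained with intracellular-domain anti-GPR35 (1:500, 24 hrs) and an Alexa Fluor 594 secondary. Confocal imaging followed.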

[5] = U2OS-GPR35-bla cells, β-arrestin translocation
[6] = DMR agonism, HT-29 cells, maximal DMR amplitude within 1 hr

T1 sequence (Q9HC97 whole entry): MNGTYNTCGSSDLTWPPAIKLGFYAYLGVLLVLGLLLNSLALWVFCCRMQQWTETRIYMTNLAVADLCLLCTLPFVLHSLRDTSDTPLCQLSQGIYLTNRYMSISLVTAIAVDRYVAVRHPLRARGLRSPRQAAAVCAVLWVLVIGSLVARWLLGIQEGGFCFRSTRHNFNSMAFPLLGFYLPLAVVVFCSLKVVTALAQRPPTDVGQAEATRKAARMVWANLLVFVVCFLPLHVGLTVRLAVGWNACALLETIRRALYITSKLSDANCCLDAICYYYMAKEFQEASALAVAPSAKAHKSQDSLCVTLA

Compound | EC50 Tango [1, 5] | EC50 DMR [2, 6] | EC50 [1] [µM] | Efficacy Tango (maximal response) ([1]; U2OS-GPR35-bla cells) [% Zaprinast] | Efficacy DMR (maximal response) ([2]; HT-29 cells) | EC50 [2] [µM] | DMR signal in DMR agonism profiling (in words) ([2]; HT-29 cells) | other results
NC(Cc1ccccc1)C(=O)O (racemic) [DL-Phenylalanine, DL-phenylalanine] | Inactive | Inactive |  |  |  |  |  | 
C[C@](N)(Cc1ccc(O)c(O)c1)C(=O)O [α-methyl-L-DOPA, reference compound] | Inactive | Inactive |  |  |  |  |  | 
O=C(O)c1cc(=O)c2ccccc2[nH]1 [Kynurenic acid, reference compound] |  |  | > 500 | >60 | 203±13 pm |  |  | 
N[C@@H](Cc1ccc(O)cc1)C(=O)O [L-Tyrosine, L-tyrosine] | Inactive | Inactive |  |  |  |  |  | 
O=C(/C=C/c1ccc(O)c(O)c1)O[C@H](Cc1ccc(O)c(O)c1)C(=O)O [Rosmarinate, rosmarinate] |  |  | 169 ± 17 | 63 | 320±11 pm | 29.4 ± 2.7 | active | 
O=C(O)CCc1ccc(O)c(O)c1 [Dihydrocaffeic acid, 3-(3,4-dihydroxyphenyl)propionic acid] |  |  | 186 ± 21 | 46 | 293±12 pm | 342 ± 41 | active | DMR of the agonist in the presence of 64 μM SPB05142 [3]: residual DMR signal
O=C([O-])c1cc(=O)c2c(OCC(O)COc3cccc4oc(C(=O)[O-])cc(=O)c34)cccc2o1.[Na+].[Na+] [Cromolyn disodium, reference compound] |  |  |  | 97 | 252±16 pm |  |  | EC50 ([1]; read-out: EC50 Tango, U2OS-GPR35-bla cells, β-arrestin translocation): 9.67 ± 0.71 µM; EC50 ([2]; read-out: EC50 DMR, DMR agonism, HT-29 cells, maximal DMR amplitude within 1 hr): 0.52 ± 0.04 µM
CCCOc1ccccc1-c1nc2nn[nH]c2c(=O)[nH]1 [Zaprinast, reference compound] |  |  |  | 100 | 250±17 pm |  |  | 
O=C([O-])/C=C/C(=O)[O-].[Na+].[Na+] [Sodium fumarate, sodium fumarate] | Inactive | Inactive |  |  |  |  |  | 
O=C(O)Cc1ccc(O)c(O)c1 [DOPAC, 3,4-Dihydroxyphenylacetic acid] |  |  | 106 ± 7 | 44 | >200 pm | > 500 | active | DMR of the agonist in the presence of 64 μM SPB05142 [3]: residual DMR signal; GPR35 internalization [4]: obvious internalization
COC(=O)c1cnn(-c2ccc(F)cc2F)c1C=NNC(=S)NC(C)(C)C [SPB05142, methyl-5-[(tert-butylcarbamothioylhydrazinylidene)-methyl]-1-(2,4-difluorophenyl)-pyrazole-4-carboxylate, reference compound] |  |  |  |  |  |  | little or no DMR signal | Inhibition by SPB05142 of the DMR of DOPA ([3]; HT-29, agonist at EC50 to EC80): partially inhibited; Inhibition by SPB05142 of the DMR arising from all other eleven agonists ([3]; HT-29, each agonist at EC50 to EC80): dose-dependently inhibited; IC50 Antagonist (SPB05142 to block the DMR of the agonist) ([3]; against homogentisate, HT-29): No inhibition; Activity in Tango β-arrestin translocation assay (in words) ([1]; U2OS-GPR35-bla cells): inactive
N[C@@H](Cc1ccc(O)c(I)c1)C(=O)O [3-Iodo-L-tyrosine, 3-iodo-L-tyrosine] | Inactive |  |  |  | >50 pm | > 500 |  | DMR signal at 1 mM (in words) ([2]; HT-29 cells, 1 mM): small but detectable DMR
N[C@@H](Cc1ccc(Oc2cc(I)c(O)c(I)c2)c(I)c1)C(=O)O [Reverse T3, 3,3′,5′-triiodothyronine] |  |  | 108 ± 9 | 108 | 276±12 pm | 5.89 ± 0.39 | clear dose-dependent DMR | GPR35 internalization [4]: obvious internalization; Activity in Tango β-arrestin translocation assay (in words) ([1]; U2OS-GPR35-bla cells): full agonist
COc1cc(CCN)ccc1O [3-Methoxytyramine, 3-methoxytyramine] | Inactive | Inactive |  |  |  |  |  | 
O=C(O)c1cccnc1Nc1cccc(C(F)(F)F)c1 [Niflumic acid, reference compound] |  |  |  | 39 | 223±11 pm |  |  | 
N[C@@H](Cc1ccc(O)c([N+](=O)[O-])c1)C(=O)O [3-Nitro-L-tyrosine, 3-nitro-L-tyrosine] |  |  | > 500 | >20 | 330±13 pm | 142 ± 27 | robust DMR signal | Activity in Tango β-arrestin translocation assay (in words) ([1]; U2OS-GPR35-bla cells): able to result in β-arrestin translocation
N[C@@H](Cc1cc(I)c(O)c(I)c1)C(=O)O [3,5-Diiodo-L-tyrosine, 3,5-diiodo-L-tyrosine] | Inactive |  |  |  | 254±19 pm | 304 ± 45 | clear dose-dependent DMR | 
N[C@@H](Cc1cc(I)c(Oc2cc(I)c(O)c(I)c2)c(I)c1)C(=O)O [L-Thyroxine (T4), L-thyroxine, reference compound] |  |  | > 500 | >20 | >100 pm | > 500 |  | 
N[C@@H](Cc1ccccc1)C(=O)O [L-Phenylalanine, L-phenylalanine] | Inactive | Inactive |  |  |  |  |  | 
N[C@@H](Cc1ccc(O)c(O)c1)C(=O)O [L-DOPA, 3,4-dihydroxy-L-phenylalanine, reference compound] | Inactive |  |  |  | Off-target | > 500 | did not reach a saturated level up to 1 mM | GPR35 internalization [4]: obvious internalization
COc1cc(CC(=O)O)ccc1O [Homovanillic acid, homovanillic acid] | Inactive | Inactive |  |  |  |  |  | 
O=C(O)c1cc2cc(O)c(O)cc2[nH]1 [DHICA, 5,6-dihydroxyindole-2-carboxylic acid] |  |  | 22.9 ± 1.6 | 75 | 310±11 pm | 24.2 ± 2.7 | clear dose-dependent and saturable DMR | GPR35 internalization [4]: obvious internalization; Activity in Tango β-arrestin translocation assay (in words) ([1]; U2OS-GPR35-bla cells): robust FRET signal
OCC(O)c1ccc(O)c(O)c1 (stereo not drawn) [DHPG, 3,4-dihydroxyphenylglycol] |  |  | 563 ± 67 | 18 | 310±12 pm | 239 ± 37 | active | DMR of the agonist in the presence of 64 μM SPB05142 [3]: residual DMR signal
NC(Cc1ccc(O)cc1)C(=O)O (racemic) [DL-Tyrosine, DL-tyrosine] | Inactive | Inactive |  |  |  |  |  | 
O=C(O)Cc1ccc(O)cc1 [4-Hydroxyphenylacetate, 4-hydroxyphenylacetate] | Inactive | Inactive |  |  |  |  |  | 
CCOC(=O)Cc1ccc(O)c(OC)c1 [Ethyl homovanillate, ethyl homovanillate] |  | Inactive |  |  |  |  |  | 
